Measured values from ChEMBL document CHEMBL4732044, “Discovery of a promising agent IQZ23 for the treatment of obesity and related metabolic disorders” (Eur J Med Chem, 2020).
Active and inactive are the calls of the source. The rule behind the calls is not given here.

What was measured:
3T3-L1 [1] = experiment: Lipid lowering activity in mouse 3T3-L1 cells assessed as adipogenic cocktail-induced triglyceride levels at 1 uM incubated for 6 days by GPO-POD assay relative to control; assay type: functional; details: time 6 day
Procedure, shortened: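 Confluent 3T3-L1 cells were treated from day 0 in cocktail (IBMX, dexamethasone, insulin) for 3 days, then re-dosed in insulin medium for 3 more days. For dose–response, concentrations were 0–10 µM (0.01, 0.1, 0.3, 1, 3, 10). On day 6, cells were lysed in 0.2% Triton X-100 and TG was measured by GPO-POD and normalized to BCA protein as % of control. EC50 was fitted from the dose–response. N = 4.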

3T3-L1 [2] = experiment: Activation of AMPK pathway in adipogenic cocktail-induced mouse 3T3-L1 cells assessed as decrease in ATP level at 1 uM after 24 hrs; assay type: cell-based; details: filed as activator
Procedure, shortened: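 Confluent 3T3-L1 pre-adipocytes exposed to adipogenic cocktail (0.5 mM IBMX, 100 ng/mL dexamethasone, 2 µg/mL insulin) with compound at 0.3 or 1 µM for 24 h. ATP quantified with a commercial luminescent kit and normalized to protein.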

3T3-L1 [3] = experiment: Inhibition of mouse 3T3-L1 cells adipocyte differentiation assessed as reduction in adipogenic cocktail-induced fatty acid synthase protein expression at 0.3 to 1 uM after 6 days by Western blot analysis; assay type: functional, cell-based; details: dose 0.3-1 µM, time 6.0 day
Procedure, shortened: (§1)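 3T3-L1 preadipocytes were differentiated with cocktail for 3 days, then insulin medium for 3 days, with compound (0.3 or 1 µM) present throughout. Cells were harvested on day 6 and proteins measured by Western blot, with densitometry normalized to actin.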

C2C12 = experiment: Activation of AMPK pathway in mouse C2C12 cells assessed as increase in glucose uptake at 0.3 to 1 uM after 6 hrs in presence of insulin by 2-NBDG/Hoechst 33342 staining based Confocal microscopic method; assay type: cell-based; details: filed as activator, dose 0.3-1 µM
Procedure, shortened: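 C2C12 myoblasts kept in DMEM with 10% FBS and 1% penicillin/streptomycin at 37 °C under 5% CO2.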

Mus musculus [4] = experiment: Antiobesity activity in high fat diet-induced obese C57BL/6J mouse model assessed as blood urea nitrogen level at 20 mg/kg, ip administered for every other days for 6 weeks by auto-analyzer method (reference value: 14.6 +/- 1.4 mM); assay type: functional
3T3-L1 [5] = experiment: Activation of AMPK pathway in mouse 3T3-L1 cells assessed as increase in PCG1alpha mRNA expression at 0.3 to 1 uM after 24 hrs by RT-qPCR analysis; assay type: cell-based; details: filed as activator, dose 0.3-1 µM
Mus musculus [6] = experiment: Antiobesity activity in high fat diet-induced obese C57BL/6J mouse model assessed as AST level at 20 mg/kg, ip administered for every other days for 6 weeks by auto-analyzer method (reference value: 341.6 +/- 23.8 U/L); assay type: functional
Procedure, shortened: (§2)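 Male C57BL/6J mice (7–8 weeks) fed HFC diet (60% fat, 1% cholesterol) for up to 14 weeks. From week 9, given 20 mg/kg i.p. every other day for 6 weeks in saline with 10% ethanol and 10% castor oil, or vehicle. Body weight and food intake recorded daily. At end, mice fasted 6 h, anesthetized, and blood collected into EDTA. Plasma chemistry run on an auto-analyzer; insulin by ultra-sensitive ELISA.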

Mus musculus [7] = experiment: Antiobesity activity in high fat diet-induced obese C57BL/6J mouse model assessed as ALT level at 20 mg/kg, ip administered for every other days for 6 weeks by auto-analyzer method (reference value: 231.9 +/- 18.5 U/L); assay type: functional; procedure, shortened: as §2
3T3-L1 [8] = experiment: Inhibition of mouse 3T3-L1 cells adipocyte differentiation assessed as reduction in adipogenic cocktail-induced SREBP-1c protein expression at 0.3 to 1 uM after 24 hrs by Western blot analysis; assay type: functional, cell-based; details: dose 0.3-1 µM
Procedure, shortened: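 3T3-L1 preadipocytes were exposed to adipogenic cocktail with compound (0.3 or 1 µM) and harvested on day 1. Lysates were resolved by SDS-PAGE, immunoblotted (primary antibody overnight at 4 °C, HRP secondary) and quantified by densitometry normalized to actin.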

Mus musculus [9] = experiment: Antiobesity activity in high fat diet-induced obese C57BL/6J mouse model assessed as decrease in calorie intake at 20 mg/kg, ip administered for every other days for 6 weeks; assay type: functional, organism-based; procedure, shortened: as §2
3T3-L1 [10] = experiment: Inhibition of mouse 3T3-L1 cells adipocyte differentiation assessed as reduction in adipogenic cocktail-induced ACC protein expression at 0.3 to 1 uM after 6 days by Western blot analysis; assay type: functional, cell-based; details: dose 0.3-1 µM, time 6.0 day; procedure, shortened: as §1
Mus musculus [11] = experiment: Antiobesity activity in high fat diet-induced obese C57BL/6J mouse model assessed as TG level at 20 mg/kg, ip administered for every other days for 6 weeks by auto-analyzer method (reference value: 1.2 +/- 0.02 mM); assay type: functional; procedure, shortened: as §2
Mus musculus [12] = experiment: Antiobesity activity in high fat diet-induced obese C57BL/6J mouse model assessed as decrease in liver weight at 20 mg/kg, ip administered for every other days for 6 weeks; assay type: functional, organism-based
Mus musculus [13] = experiment: Anti-hyperglycemic activity in high fat diet-induced obese C57BL/6J mouse model assessed as decrease in blood glucose level at 20 mg/kg, ip after 6 hrs; assay type: functional, organism-based
Procedure, shortened: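 C57BL/6J mice fed HFC diet (60% fat, 1% cholesterol). Single i.p. injection of saline or compound at 20 mg/kg. Blood glucose measured with a glucose monitor at 0, 0.5, 1, 2, 4, 8, 12 and 24 h.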

Mus musculus [14] = experiment: Antiobesity activity in high fat diet-induced obese C57BL/6J mouse model assessed as total bilirubin level at 20 mg/kg, ip administered for every other days for 6 weeks by auto-analyzer method (reference value: 1.3 +/- 0.12 mM); assay type: functional

SMILES	Activity (3T3-L1 [1]) [%]	Activity (3T3-L1 [2])	inhibition (3T3-L1 [3])	Activity (C2C12)	Activity (Mus musculus [4]) [mM]	Activity (3T3-L1 [5])	Activity (Mus musculus [6]) [U/L]	Activity (Mus musculus [7]) [U/L]	inhibition (3T3-L1 [8])	Activity (Mus musculus [9])	inhibition (3T3-L1 [10])	Activity (Mus musculus [11]) [mM]	Activity (Mus musculus [12])	Activity (Mus musculus [13])	Activity (Mus musculus [14]) [mmol]
CN(C)CCCNc1nc(-c2[nH]c3ccccc3c2C=O)nc2ccccc12	20.8	Active	–	–	–	–	–	–	–	–	–	–	–	–	–
COc1ccc2[nH]c(-c3nc(NCCCCN4CCCC4)c4ccccc4n3)c(C=O)c2c1	–	–	Active	Active	11.5	Active	163.7	52	Active	inactive	Active	0.92	Active	Active	0.9
